High-throughput results from PubChem BioAssay.
Rows were chosen to be rich in hits. Some 4.3% of all compounds tested hit in one or more screens of this group.
PREPL inh = inhibitors of human prolyl oligopeptidase-like enzyme PREPL | Q4J6C6 | recombinant PREPL, fluorescence polarization activity-based probe | inhibition, % at 5.96 µM | hit rate 0.68% among 320,000; in the data active = inhibition above about 43%;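 note: 0% = enzyme with DMSO and 100% = wells lacking enzyme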
Target sequence (Q4J6C6 whole entry, looked up): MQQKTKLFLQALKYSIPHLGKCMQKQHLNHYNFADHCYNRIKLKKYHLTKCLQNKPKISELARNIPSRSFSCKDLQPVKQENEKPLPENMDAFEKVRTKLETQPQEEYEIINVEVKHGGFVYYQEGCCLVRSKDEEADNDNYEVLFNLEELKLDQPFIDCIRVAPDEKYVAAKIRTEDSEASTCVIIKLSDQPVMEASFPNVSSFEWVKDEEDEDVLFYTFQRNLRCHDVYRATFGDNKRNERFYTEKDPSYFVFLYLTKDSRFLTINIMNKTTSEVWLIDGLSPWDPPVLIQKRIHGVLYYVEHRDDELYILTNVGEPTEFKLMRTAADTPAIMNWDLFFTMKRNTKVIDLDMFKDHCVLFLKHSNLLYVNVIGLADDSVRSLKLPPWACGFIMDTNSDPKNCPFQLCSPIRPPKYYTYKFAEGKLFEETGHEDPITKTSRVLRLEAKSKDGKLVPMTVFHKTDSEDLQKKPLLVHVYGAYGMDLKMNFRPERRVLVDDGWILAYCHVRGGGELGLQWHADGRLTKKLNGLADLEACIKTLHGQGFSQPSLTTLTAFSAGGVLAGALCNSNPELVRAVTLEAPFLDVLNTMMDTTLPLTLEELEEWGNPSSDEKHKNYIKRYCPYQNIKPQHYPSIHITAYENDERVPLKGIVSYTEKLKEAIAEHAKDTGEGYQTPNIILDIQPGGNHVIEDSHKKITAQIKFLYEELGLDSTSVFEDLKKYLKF
Rin1 Abl inh = human Rin1-Abl interaction inhibition. TR-FRET Rin1/Abl binding, biochemical. inhibition, % at 7.35 µM. hit rate 0.4% among 360,000. AID 588664; in the data active = inhibition above about 5%, passing the limit was not always enough
ALR H2O2 inh = human ALR oxidase inhibition via reduced H2O2; P55789; inhibition, % (no concentration beside the values); hit rate 3.8% among 290,000; purified ALR, DTT oxidation, H2O2 HRP-luminol luminescence; AID 485317;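 active = mean replicate inhibition above about 79%, with every replicate also reaching it, limit read from the data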
UBC13 polyUb = blocks human UBC13 polyubiquitin chain formation; inhibition, % at 20 µM; TR-FRET; P61088; hit rate 0.47% among 330,000; AID 485273; in the data active = inhibition above about 45%, passing the limit was not always enough
SUMO HTRF inh = blocks human SUMOylation mediated by UBC9; P63279; HTRF SUMOylation assay, SAE1/SAE2 + UBC9, in vitro; inhibition, % at 35 µM; hit rate 0.36% among 290,000; AID 2006; in the data active = inhibition above about 50%, passing the limit was not always enough
RBBP9 inh = blocks human serine hydrolase RBBP9 | O75884 | recombinant RBBP9, FP-Rh probe fluorescence polarization | inhibition, % at 7.94 µM | hit rate 0.2% among 220,000 | AID 1515;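 active = inhibition above the campaign mean of all tested compounds plus 3 SD, cut at about 14% in these data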;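 note: plate controls were DMSO wells with RBBP9 for no effect and wells lacking RBBP9 protein for full effect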
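Material: RBBP9 protein. Amount: RBBP9 at 2.5 µM in dispensed solution, before mixing. Schedule: 30 min then 45 min, 25 °C. Medium: Tris buffer pH 8.0, NaCl, Pluronic. Measured by: fluorescence polarization. Measure: percent inhibition from mP, scaled between DMSO and no-protein wells. Replication: one well per compound.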
* marks the source's active call; other numbers are inactive results.

Results for CCn1c(-c2ccc3[nH]c(C)c(C)c3c2)n[nH]c1=S ?
PREPL inh: 18; Rin1 Abl inh: 5; ALR H2O2 inh: 98*; UBC13 polyUb: -2; SUMO HTRF inh: 16; RBBP9 inh: 0

Results for CCC(C)NC(=O)c1ccc(CSc2nc3ccncc3n2Cc2ccc(F)cc2)cc1 (stereo unspecified) ?
PREPL inh: -12; Rin1 Abl inh: 5; ALR H2O2 inh: 15; UBC13 polyUb: 7; SUMO HTRF inh: 3; RBBP9 inh: -2

How did CC1CCc2nc(NC(=O)CSc3nc4ccccc4o3)sc2C1 (stereo unspecified) do in these assays?
PREPL inh: -13; Rin1 Abl inh: -7; ALR H2O2 inh: 99*; UBC13 polyUb: 6; SUMO HTRF inh: 22; RBBP9 inh: -9

What do the screens show for `CC(=O)c1ccc(NC(=O)CSc2nnc(NC(=O)C3CC3)s2)cc1`?
PREPL inh: -5; Rin1 Abl inh: 0; ALR H2O2 inh: -3; UBC13 polyUb: 9; SUMO HTRF inh: 10

How did C[C@@H]1COC(=O)[C@@H](Cc2ccc(F)cc2)CC/C=C\C[C@@H](CC(=O)NCCO)C(=O)N1 do in these assays?
PREPL inh: 17; Rin1 Abl inh: 4; ALR H2O2 inh: -3; UBC13 polyUb: 16

What do the screens show for `COc1cccc(S(=O)(=O)N(C)C[C@H]2OCc3cnnn3CCCC(=O)N([C@H](C)CO)C[C@@H]2C)c1`?
Rin1 Abl inh: -3

How did O=C(CN1CC[n+]2c(-c3ccccc3)csc21)c1ccc(Br)cc1 do in these assays?
PREPL inh: 22; Rin1 Abl inh: -1; ALR H2O2 inh: 98*; UBC13 polyUb: -6; SUMO HTRF inh: 8; RBBP9 inh: 1

What do the screens show for `CSCC[C@H](NC(=O)N1CCn2c1nc1ccccc12)C(=O)NCc1ccco1`?
PREPL inh: -4; Rin1 Abl inh: 2; ALR H2O2 inh: 96*; UBC13 polyUb: 8; SUMO HTRF inh: 8

How did C#CCn1c(=NC(=O)CSC(C)=O)sc2cc(F)ccc21 do in these assays?
PREPL inh: 9; Rin1 Abl inh: -30; ALR H2O2 inh: 97*; UBC13 polyUb: 24; SUMO HTRF inh: -1; RBBP9 inh: -1

How did Cc1cc(NC(=O)Cn2c(=O)n(Cc3ccccc3)c(=O)c3ccccc32)no1 do in these assays?
PREPL inh: 9; Rin1 Abl inh: -3; ALR H2O2 inh: -3; UBC13 polyUb: -5; SUMO HTRF inh: 52*; RBBP9 inh: -6

What do the screens show for `O=C(O)C1Sc2[nH]c(=O)sc2C2c3cc(Cl)ccc3OC(=O)C12` (stereo unspecified)?
PREPL inh: -2; Rin1 Abl inh: 1; ALR H2O2 inh: 94*; UBC13 polyUb: -25; SUMO HTRF inh: 12; RBBP9 inh: -7

Results for CC(=O)C1=C(c2cccc([N+](=O)[O-])c2)N(C(C)=O)n2c(C)nnc2S1 ?
PREPL inh: 3; Rin1 Abl inh: 4; ALR H2O2 inh: 98*; UBC13 polyUb: 0; SUMO HTRF inh: -46; RBBP9 inh: -12

How did O=C(CN1CCN(c2ccc(F)cc2)CC1)Nc1ccc2c(c1)OCCO2 do in these assays?
PREPL inh: 17; Rin1 Abl inh: 0; ALR H2O2 inh: 31; UBC13 polyUb: 6; SUMO HTRF inh: 3

How did CCCCNC1=CC(=O)C(=O)c2ccccc21 do in these assays?
PREPL inh: 4; Rin1 Abl inh: -7; ALR H2O2 inh: -30; UBC13 polyUb: -133; SUMO HTRF inh: 91*; RBBP9 inh: -9

Results for O=C(Cn1cnc2ccccc21)N/N=C/c1ccccn1 ?
PREPL inh: 18; Rin1 Abl inh: -3; ALR H2O2 inh: 99*; UBC13 polyUb: -12; SUMO HTRF inh: -6; RBBP9 inh: -2

Results for Cn1ccnc1SCc1ccc([N+](=O)[O-])cc1 ?
PREPL inh: 2; Rin1 Abl inh: 2; ALR H2O2 inh: 99*; UBC13 polyUb: 13; SUMO HTRF inh: 16; RBBP9 inh: -1

How did CCCOc1ccc(/C(O)=C2/C(=O)C(=O)N(c3ccccn3)C2c2ccc(OC)cc2)cc1C (stereo unspecified) do in these assays?
PREPL inh: 31; Rin1 Abl inh: -15; ALR H2O2 inh: 10; UBC13 polyUb: -41; SUMO HTRF inh: 32

What do the screens show for `CC1=C(C(=O)Nc2ccccc2)C(c2cccnc2)n2ncnc2N1` (stereo unspecified)?
PREPL inh: 11; Rin1 Abl inh: 3; ALR H2O2 inh: 9; UBC13 polyUb: -4; SUMO HTRF inh: -4; RBBP9 inh: -17

Results for O=C(NCC(=O)N1CC(O)CC1C(=O)N1CCCC1C(=O)OCc1ccccc1)OCc1ccccc1 (stereo unspecified) ?
PREPL inh: 15; Rin1 Abl inh: 2; ALR H2O2 inh: 11; UBC13 polyUb: -4; SUMO HTRF inh: -6; RBBP9 inh: 3
